Measured values published in publication PMC4238911 (Cancer chemotherapy and pharmacology, 2011).
Where two headings read alike, the source gives them in different places.

Columns and labels:
TrkB = TrkB (Homo sapiens, UniProt Q16620); type: cell-based
[1] = test system: refractory high-risk neuroblastoma; test: Tumor response; type: in vivo, human
Procedure, shortened: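 Children received the oral test compound BID, 5 of 7 days, in 28-day cycles at 25–120 mg/M2/dose (3 + 3 escalation). Response was assessed after cycles 1, 2, 4 and 8, then every 4th cycle. Scoring used NANT criteria (modified International Neuroblastoma Response Criteria), with RECIST for measurable CT/MRI tumor and Curie score for MIBG lesions.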

[2] = test system: JAK2-mutated (JAK2^V617F) myelofibrosis; conditions: 22 patients; cited from earlier work
[3] = previous trials; cited from earlier work
Trk kinase domain = conditions: cited from earlier work
clinical = conditions: human, in vivo, po
[4] = Plasma pharmacokinetics of lestaurtinib; conditions: human, po
[5] = subjects of N = 46, all dose levels
[6] = the other subject with mixed response, complete marrow response

Sequence of TrkB (Q16620 32-822, species assumed): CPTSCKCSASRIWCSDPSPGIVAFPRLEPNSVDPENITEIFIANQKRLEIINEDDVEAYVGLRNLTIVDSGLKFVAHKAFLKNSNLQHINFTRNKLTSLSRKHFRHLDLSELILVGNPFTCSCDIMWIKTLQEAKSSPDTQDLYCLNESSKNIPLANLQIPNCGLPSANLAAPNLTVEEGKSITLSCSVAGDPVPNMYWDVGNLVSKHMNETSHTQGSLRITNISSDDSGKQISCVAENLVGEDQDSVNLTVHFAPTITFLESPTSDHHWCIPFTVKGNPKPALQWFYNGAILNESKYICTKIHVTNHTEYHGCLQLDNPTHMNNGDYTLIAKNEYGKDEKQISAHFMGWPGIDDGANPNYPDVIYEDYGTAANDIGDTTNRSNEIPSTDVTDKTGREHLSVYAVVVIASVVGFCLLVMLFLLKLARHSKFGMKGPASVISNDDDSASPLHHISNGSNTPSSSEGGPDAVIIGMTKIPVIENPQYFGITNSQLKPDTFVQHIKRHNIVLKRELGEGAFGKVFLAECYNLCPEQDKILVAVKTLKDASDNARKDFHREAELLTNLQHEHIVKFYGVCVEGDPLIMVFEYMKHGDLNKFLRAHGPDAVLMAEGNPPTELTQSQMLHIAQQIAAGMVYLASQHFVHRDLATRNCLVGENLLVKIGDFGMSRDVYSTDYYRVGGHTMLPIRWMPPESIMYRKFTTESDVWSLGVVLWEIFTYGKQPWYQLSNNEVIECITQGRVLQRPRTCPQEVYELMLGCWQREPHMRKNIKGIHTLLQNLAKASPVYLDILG

Structure (SMILES): C[C@]12O[C@H](C[C@]1(O)CO)n1c3ccccc3c3c4c(c5c6ccccc6n2c5c31)CNC4=O [lestaurtinib, Lestaurtinib]
- Plasma inhibition of phospho-TrkB activity (TrkB; 1 h post-dosing, 120 mg/M^2): uniform inhibition
- Inhibition of phosphorylation of TrkB by immunoblotting (TrkB; plasma 1 h after lestaurtinib, days 5 and 26, all ten dose levels, 31 subjects): evident only in cells exposed to plasma from subjects treated at dose levels ≥ 6
- Sustained suppression of TrkB phosphorylation (TrkB; pre-drug/trough plasma samples, twice daily dosing): not evident
- Duration of prolonged control of disease, median ([1]; 10 of 26 subjects at doses ≥ 70 mg/M^2/dose BID, range 5–28): 10 cycles
- Response/SD > 5 months ([1]; dose level 1–3, of total subjects at these dose levels): 0/9 (total subjects at dose levels 1–3)
- Response/SD > 5 months ([1]; dose level 4–5 (2 SD)): 2/22 (2 SD)
- Response/SD > 5 months ([1]; dose level 5a–8 (2 PR, 2 Mixed, 4 SD)): 8/16 (2 PR, 2 Mixed, 4 SD)
- Subjects who maintained a response or SD for at least 5 cycles ([1]; dose levels > 5, 10 of 26 subjects): 38.5%
- Patients who maintained a response or SD ([1]; dose levels ≥ 5a, 8/16): 50%
- Duration of maintained response or SD, median ([1]; dose levels ≥ 5a, 8/16 patients): 10 months
- Subjects with prolonged control of disease ([1]; doses ≥ 70 mg/M^2/dose BID, 10 of 26 subjects): 38.5%
- Duration of prolonged stable disease, median ([1]; nine subjects at dose levels ≥ 5): 6 cycles
- Marrow tumor content after treatment ([1]; one subject with prolonged stable disease, decreased from 75): 2%
- Urine catecholamine response: reduction in HVA ([1]; second subject with PR): 15%
- Urine catecholamine response: reduction in VMA ([1]; second subject with PR): 44%
- Duration of prolonged stable disease, median ([1]; six subjects, range 5–13): 7 cycles
- Number of treatment courses prior to PD: ≥17 months ([1]; subjects of 46): 3/46
- Number of treatment courses prior to PD: 11–16 months ([1]; subjects of 46, one of 3 stopped therapy after 13 cycles due to toxicity): 3 ^b/46
- Number of treatment courses prior to PD: 4–10 months ([1]; subjects of 46, one of 11 stopped therapy after 5 cycles due to toxicity): 11 ^a/46
- Best overall response: Mixed [1, 5]: 3/46
- Best overall response: PR [1, 5]: 2/46
- Best overall response: Progressive disease [1, 5]: 21/46
- Best overall response: Stable disease [1, 5]: 20/46
- Urine catecholamines: reduction in HVA [1, 6]: 15%
- Urine catecholamines: reduction in VMA [1, 6]: 45%
- Median duration of response [2]: 14 months
- Overall response rate [2]: 27%
- Patients with grade 1/2 elevated LFTs possibly related to lestaurtinib [3]: ≤ 30%
- Concentration that competitively inhibits ATP binding to the Trk kinase domain (Trk kinase domain): nanomolar concentrations
- AUC(0-t) (clinical; 25 mg/m2): 29500 ng·h/mL
- Tmax (clinical; 25 mg/m2): 1.5 h
- half-life (clinical; 25 mg/m2): 10.5 ± 3.6 h
- AUC(0-t) (clinical; 35 mg/m2): 37500 ng·h/mL
- Cmax (clinical; 35 mg/m2): 3390 ng/mL
- Tmax (clinical; 35 mg/m2): 2 h
- half-life (clinical; 35 mg/m2): 7 h
- Cmax (clinical; 45 mg/m2): 3060 ng/mL
- half-life (clinical; 45 mg/m2): 4.5 ± 1.2 h
- AUC(0-t) (clinical; 55 mg/m2): 34900 ng·h/mL
- Tmax (clinical; 55 mg/m2): 1 h
- half-life (clinical; 55 mg/m2): 6 ± 3.4 h
- AUC(0-inf) (clinical; 62.5 mg/m2): 28900 ng·h/mL
- Cmax (clinical; 62.5 mg/m2): 4500 ng/mL
- half-life (clinical; 62.5 mg/m2): 4.3 ± 0.9 h
- Tmax (clinical; 70 mg/m2): 1 h
- half-life (clinical; 70 mg/m2): 3.6 ± 1.4 h
- AUC(0-inf) (clinical; 77.5 mg/m2): 54800 ng·h/mL
- AUC(0-t) (clinical; 77.5 mg/m2): 47500 ng·h/mL
- half-life (clinical; 77.5 mg/m2): 8.2 h
- AUC(0-t) (clinical; 85 mg/m2): 15500 ng·h/mL
- half-life (clinical; 85 mg/m2): 3.9 h
- AUC(0-inf) (clinical; 92.5 mg/m2): 51500 ng·h/mL
- half-life (clinical; 92.5 mg/m2): 4.3 h
- Cmax (clinical; 120 mg/m2): 3510 ng/mL
- half-life (clinical; 120 mg/m2): 7.9 h
- Tmax [4]: 1 to 2 h
- AUC(0-inf) ([4]; 25 mg/m2): 39500 ng·h/mL
- Cmax ([4]; 25 mg/m2): 2400 ng/mL
- AUC(0-inf) ([4]; 35 mg/m2): 41300 ng·h/mL
- AUC(0-inf) ([4]; 45 mg/m2): 16400 ng·h/mL
- AUC(0-t) ([4]; 45 mg/m2): 15900 ng·h/mL
- Tmax ([4]; 45 mg/m2): 1 h
- AUC(0-inf) ([4]; 55 mg/m2): 40800 ng·h/mL
- Cmax ([4]; 55 mg/m2): 4900 ng/mL
- AUC(0-t) ([4]; 62.5 mg/m2): 26600 ng·h/mL
- Tmax ([4]; 62.5 mg/m2): 1 h
- AUC(0-inf) ([4]; 70 mg/m2): 15800 ng·h/mL
- AUC(0-t) ([4]; 70 mg/m2): 15000 ng·h/mL
- Cmax ([4]; 70 mg/m2): 3810 ng/mL
- Cmax ([4]; 77.5 mg/m2): 3680 ng/mL
- Tmax ([4]; 77.5 mg/m2): 2 h
- AUC(0-inf) ([4]; 85 mg/m2): 15600 ng·h/mL
- Cmax ([4]; 85 mg/m2): 3460 ng/mL
- Tmax ([4]; 85 mg/m2): 1 h
- AUC(0-t) ([4]; 92.5 mg/m2): 37100 ng·h/mL
- Cmax ([4]; 92.5 mg/m2): 8740 ng/mL
- Tmax ([4]; 92.5 mg/m2): 1 h
- AUC(0-inf) ([4]; 120 mg/m2): 39500 ng·h/mL
- AUC(0-t) ([4]; 120 mg/m2): 34900 ng·h/mL
- Tmax ([4]; 120 mg/m2): 1.5 h
- Subjects with transaminase elevation grade 3/4 or dose limiting (5 subjects, all dose levels): 11%
- MTD (10 dose levels, 25–120 mg/M^2/dose BID): no MTD was defined
- Subjects with transaminase elevation grade 1/2 (30 subjects, all dose levels): 64%
- Subjects with reversible pancreatitis (grade 2) (after prolonged treatment at higher dose levels): 3 subjects
- Hematologic DLTs (all dose levels): no hematologic DLTs identified
- # subjects with DLT during course 1 (dose level 4, 55 mg/M^2/dose BID, 7 subjects entered): 7 (1)
- # subjects with DLT during course 1 (dose level 5, 70 mg/M^2/dose BID, 10 subjects entered): 10 (2)
- # subjects with DLT during course 1 (dose level 8, 120 mg/M^2/dose BID, 6 subjects entered): 6 (1)
- Subjects who came off study for toxicity (of 47 enrolled): three
